{"source": "ChEMBL document CHEMBL1165849", "about": "“New structures and bioactivity properties of jasplakinolide (jaspamide) analogues from marine sponges” (2010)", "key": {"HeLa": {"system": "HeLa", "test": "Cytotoxicity against human HeLa cells at 80 nM after 34 hrs by microfilament disruption assay", "type": "functional, cell-based"}, "HOP-62": {"system": "HOP-62", "test": "Growth inhibition of human HOP62 cells by sulforhodamine B assay", "type": "functional", "in_short": "(§1)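 Tested by NCI in the NCI-DTP 60 cell line panel screen; GI50 was derived, with TGI and LC50 from the same data.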"}, "HCT-116": {"system": "HCT-116", "test": "Growth inhibition of human HCT116 cells by sulforhodamine B assay", "type": "functional"}, "HCT-15": {"system": "HCT-15", "test": "Growth inhibition of human HCT15 cells by sulforhodamine B assay", "type": "functional", "in_short": "as §1"}, "SF-539": {"system": "SF-539", "test": "Growth inhibition of human SF539 cells by sulforhodamine B assay", "type": "functional", "in_short": "as §1"}, "M14": {"system": "M14", "test": "Growth inhibition of human M14 cells by sulforhodamine B assay", "type": "functional", "in_short": "as §1"}, "OVCAR-3": {"system": "OVCAR-3", "test": "Growth inhibition of human OVCAR-3 cells by sulforhodamine B assay", "type": "functional", "in_short": "as §1"}, "786-0": {"system": "786-0", "test": "Growth inhibition of human 786-0 cells by sulforhodamine B assay", "type": "functional", "in_short": "as §1"}, "MCF7": {"system": "MCF7", "test": "Growth inhibition of human MCF7 cells by sulforhodamine B assay", "type": "functional"}, "[1]": {"test": "Growth inhibition of human […] cells by sulforhodamine B assay", "type": "functional", "in_short": "as §1"}}, "note": "The source made the active and inactive calls. The rule behind the calls is not given here."}
{"smiles": "C=C1C[C@H](C)C(=O)N[C@@H](C)C(=O)N(C)[C@H](CC2(OC)OC(=O)Nc3ccccc32)C(=O)N[C@@H](c2ccc(O)cc2)CC(=O)O[C@@H](C)C[C@@H](C)C1=O", "note": "(stereo partly specified)", "values": [{"measurement": "Activity", "setting": "HeLa", "value": "inactive"}]}
{"smiles": "C=C1C[C@H](C)C(=O)N[C@@H](C)C(=O)N(C)[C@H](Cc2c(Br)[nH]c3ccccc23)C(=O)N[C@@H](c2ccc(O)cc2)CC(=O)O[C@@H](C)C[C@@H](C)C1=O", "note": "[JASPLAKINOLIDE B]", "values": [{"measurement": "Activity", "setting": "HeLa", "value": "inactive"}, {"measurement": "GI50", "setting": "HOP-62", "value": 140, "unit": "nM"}, {"measurement": "GI50", "setting": "HCT-116; Homo sapiens, HCT-116", "value": "< 1", "unit": "nM"}, {"measurement": "GI50", "setting": "HCT-15", "value": 6600, "unit": "nM"}, {"measurement": "GI50", "setting": "SF-539", "value": 64, "unit": "nM"}, {"measurement": "GI50", "setting": "M14", "value": 53, "unit": "nM"}, {"measurement": "GI50", "setting": "OVCAR-3", "value": 110, "unit": "nM"}, {"measurement": "GI50", "setting": "786-0", "value": 510, "unit": "nM"}, {"measurement": "GI50", "setting": "MCF7; Homo sapiens, MCF7", "value": 130, "unit": "nM"}, {"measurement": "GI50", "setting": "[1]", "value": 1.9, "unit": "nM"}]}
{"smiles": "C/C1=C\\[C@H](C)C[C@H](C)OC(=O)C[C@H](c2ccc(O)cc2)NC(=O)[C@@H](Cc2c(Br)[nH]c3ccccc23)N(C)C(=O)[C@H](CO)NC(=O)[C@@H](C)C1", "note": "[JASPAMIDE E]", "values": [{"measurement": "Activity", "setting": "HeLa", "value": "inactive"}, {"measurement": "GI50", "setting": "HOP-62", "value": 140, "unit": "nM"}, {"measurement": "GI50", "setting": "HCT-116; Homo sapiens, HCT-116", "value": 140, "unit": "nM"}, {"measurement": "GI50", "setting": "HCT-15", "value": 970, "unit": "nM"}, {"measurement": "GI50", "setting": "SF-539", "value": 170, "unit": "nM"}, {"measurement": "GI50", "setting": "M14", "value": 78, "unit": "nM"}, {"measurement": "GI50", "setting": "OVCAR-3", "value": 530, "unit": "nM"}, {"measurement": "GI50", "setting": "786-0", "value": 180, "unit": "nM"}, {"measurement": "GI50", "setting": "MCF7; Homo sapiens, MCF7", "value": 180, "unit": "nM"}, {"measurement": "GI50", "setting": "[1]", "value": 22, "unit": "nM"}]}
{"smiles": "C/C1=C\\[C@H](C)C[C@H](C)OC(=O)C[C@H](c2ccc(O)cc2)NC(=O)[C@@H](C[C@]2(O)C(=O)Nc3ccccc32)N(C)C(=O)C(C)NC(=O)[C@@H](C)C1", "note": "(stereo partly specified) [JASPLAKINOLIDE S]", "values": [{"measurement": "Activity", "setting": "HeLa", "value": "inactive"}, {"measurement": "GI50", "setting": "HCT-116; Homo sapiens, HCT-116", "value": 810, "unit": "nM"}, {"measurement": "GI50", "setting": "MCF7; Homo sapiens, MCF7", "value": 2300, "unit": "nM"}]}
{"smiles": "C=C1C[C@H](C)C(=O)N[C@@H](C)C(=O)N(C)[C@H](Cc2c(Br)[nH]c3ccccc23)C(=O)N[C@@H](c2ccc(O)cc2)CC(=O)O[C@@H](C)C[C@@H](C)[C@H]1O", "values": [{"measurement": "Activity", "setting": "HeLa", "value": "inactive"}]}
{"smiles": "C/C1=C\\[C@H](C)C[C@H](C)OC(=O)C[C@H](c2ccc(O)cc2)NC(=O)[C@@H](Cc2ncnc3ccccc23)N(C)C(=O)C(C)NC(=O)[C@@H](C)C1", "note": "(stereo partly specified)", "values": [{"measurement": "Activity", "setting": "HeLa", "value": "inactive"}]}
{"smiles": "C/C1=C\\[C@H](C)C[C@H](C)OC(=O)C[C@H](c2ccc(O)cc2)NC(=O)[C@@H](Cc2c(Br)[nH]c3ccccc23)N(C)C(=O)[C@H](C)NC(=O)[C@@H](C)C1", "note": "[JASPAMIDE]", "values": [{"measurement": "Activity", "setting": "HeLa", "value": "Active"}, {"measurement": "GI50", "setting": "HOP-62", "value": 150, "unit": "nM"}, {"measurement": "GI50", "setting": "HCT-116; Homo sapiens, HCT-116", "value": 100, "unit": "nM"}, {"measurement": "GI50", "setting": "HCT-15", "value": 690, "unit": "nM"}, {"measurement": "GI50", "setting": "SF-539", "value": 300, "unit": "nM"}, {"measurement": "GI50", "setting": "M14", "value": 56, "unit": "nM"}, {"measurement": "GI50", "setting": "OVCAR-3", "value": 40, "unit": "nM"}, {"measurement": "GI50", "setting": "786-0", "value": 20, "unit": "nM"}, {"measurement": "GI50", "setting": "[1]", "value": 31, "unit": "nM"}]}
{"smiles": "C=C1C[C@H](C)C(=O)N[C@@H](C)C(=O)N(C)[C@H](Cc2c(Br)[nH]c3ccccc23)C(=O)N[C@@H](c2ccc(O)cc2)CC(=O)O[C@@H](C)C[C@@H](C)[C@@H]1O", "values": [{"measurement": "Activity", "setting": "HeLa", "value": "inactive"}]}
{"smiles": "C/C1=C\\[C@H](C)C[C@H](C)OC(=O)C[C@H](c2ccc(O)cc2)NC(=O)[C@@H](Cc2c(Br)[nH]c3ccccc23)N(C)C(=O)[C@H](C)NC(=O)CC1", "values": [{"measurement": "Activity", "setting": "HeLa", "value": "Active"}]}
{"smiles": "COC1(C[C@@H]2C(=O)N[C@@H](c3ccc(O)cc3)CC(=O)O[C@@H](C)C[C@@H](C)/C=C(\\C)C[C@H](C)C(=O)N[C@@H](C)C(=O)N2C)OC(=O)Nc2ccccc21", "note": "(stereo in doubt; 6) [JASPLAKINOLIDEP]", "values": [{"measurement": "GI50", "setting": "HCT-116", "value": 380, "unit": "nM"}, {"measurement": "GI50", "setting": "MCF7", "value": 2400, "unit": "nM"}]}
{"smiles": "COC1(C[C@@H]2C(=O)N[C@@H](c3ccc(O)cc3)CC(=O)O[C@@H](C)C[C@@H](C)/C=C(\\C)C[C@H](C)C(=O)N[C@@H](C)C(=O)N2C)OC(=O)Nc2ccccc21", "note": "(stereo in doubt; 5) [JASPLAKINOLIDEP]", "values": [{"measurement": "GI50", "setting": "HCT-116; Homo sapiens, HCT-116", "value": 350, "unit": "nM"}, {"measurement": "GI50", "setting": "MCF7", "value": 4900, "unit": "nM"}]}
{"smiles": "COC1(C[C@@H]2C(=O)N[C@@H](c3ccc(O)cc3)CC(=O)O[C@@H](C)C[C@@H](C)/C=C(\\C)C[C@H](C)C(=O)N[C@@H](C)C(=O)N2C)OC(=O)Nc2ccccc21", "note": "(stereo in doubt; 5)", "values": [{"measurement": "Activity", "setting": "HeLa", "value": "inactive"}]}
{"smiles": "C/C1=C\\[C@H](C)C[C@H](C)OC(=O)C[C@H](c2ccc(O)cc2)NC(=O)[C@@H](C[C@@]2(O)C(=O)Nc3ccccc32)N(C)C(=O)C(C)NC(=O)[C@@H](C)C1", "note": "(stereo partly specified)", "values": [{"measurement": "Activity", "setting": "HeLa", "value": "inactive"}, {"measurement": "GI50", "setting": "HCT-116; Homo sapiens, HCT-116", "value": "> 10000", "unit": "nM"}, {"measurement": "GI50", "setting": "MCF7; Homo sapiens, MCF7", "value": "> 10000", "unit": "nM"}]}
{"smiles": "COC1(C[C@@H]2C(=O)N[C@@H](c3ccc(O)cc3)CC(=O)O[C@@H](C)C[C@@H](C)/C=C(\\C)C[C@H](C)C(=O)N[C@@H](C)C(=O)N2C)OC(=O)Nc2ccccc21", "note": "(stereo in doubt; 6)", "values": [{"measurement": "Activity", "setting": "HeLa", "value": "inactive"}]}
